Laboratory results published in ChEMBL document CHEMBL3414471 (J Med Chem, 2015).
Activity calls are given as the source filed them. The rule behind the calls is not given here.

Columns and labels:
[1] = target: T1, 5-hydroxytryptamine receptor 2C (Homo sapiens, UniProt P28335); experiment: Agonist activity at human 5-HT2C receptor expressed in HEK293 cells assessed as calcium flux by FLIPR assay; type: functional, cell-based
T1 sequence (P28335 whole entry): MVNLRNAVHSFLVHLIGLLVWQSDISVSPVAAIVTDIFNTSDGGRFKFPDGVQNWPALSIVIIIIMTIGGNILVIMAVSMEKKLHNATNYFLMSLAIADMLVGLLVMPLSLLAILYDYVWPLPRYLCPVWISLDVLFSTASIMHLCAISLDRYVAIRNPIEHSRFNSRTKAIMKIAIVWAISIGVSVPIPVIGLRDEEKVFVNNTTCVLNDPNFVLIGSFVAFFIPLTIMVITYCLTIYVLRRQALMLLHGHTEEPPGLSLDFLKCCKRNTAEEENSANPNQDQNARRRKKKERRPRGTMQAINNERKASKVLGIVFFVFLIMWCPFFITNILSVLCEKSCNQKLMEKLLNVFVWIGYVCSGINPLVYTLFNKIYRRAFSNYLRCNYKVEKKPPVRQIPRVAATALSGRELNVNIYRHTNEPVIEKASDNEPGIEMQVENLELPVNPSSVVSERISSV

[2] = target: T2, 5-hydroxytryptamine receptor 2C (Homo sapiens) (UniProt P28335); experiment: Agonist activity at human 5-HT2C receptor expressed in HEK293 cells assessed as calcium flux by FLIPR assay relative to 5-HT; type: functional, cell-based
T2 sequence (whole entry): T1 sequence (P28335 whole entry)
Procedure, shortened: (§1)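 Flp-In-293 cells stably expressing human 5-HT2A, 5-HT2B or 5-HT2C-INI; grown 24–48 h in DMEM/10% dialyzed FBS, plated on poly-L-Lys at 12000 cells/well in 1% dialyzed FBS for 24 h. Loaded 1 h at 37 °C with calcium dye in HBSS, 20 mM Hepes pH 7.40, 2.5 mM probenecid.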

[3] = target: T3, 5-hydroxytryptamine receptor 2B (Homo sapiens, UniProt P41595); experiment: Agonist activity at human 5-HT2B receptor expressed in HEK293 cells assessed as calcium flux at 10 uM by FLIPR assay; type: functional, cell-based
Procedure, shortened: (§2)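 Flp-In-293 cells stably expressing human 5-HT2A, 5-HT2B or 5-HT2C-INI, grown in DMEM with 10% dialyzed FBS, then plated for 24 h in 1% dialyzed FBS. Cells were loaded 1 h at 37 °C with calcium dye in Hepes-buffered HBSS, pH 7.40, containing 2.5 mM probenecid. FLIPR read 10 s baseline, then 120 s after drug addition.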

[4] = target: T4, 5-hydroxytryptamine receptor 2A (Homo sapiens, UniProt P28223); experiment: Agonist activity at human 5-HT2A receptor expressed in HEK293 cells assessed as calcium flux by FLIPR assay; type: functional, cell-based
[5] = target: T4, 5-hydroxytryptamine receptor 2A; experiment: Agonist activity at human 5-HT2A receptor expressed in HEK293 cells assessed as calcium flux by FLIPR assay relative to 5-HT; type: functional, cell-based; procedure, shortened: as §1
Homo sapiens [6] = species: Homo sapiens; experiment: Selectivity ratio of EC50 for human 5-HT2A receptor to EC50 for human 5HT2C receptor
CYP2D6 = CYP2D6 (Homo sapiens, UniProt P10635); experiment: Inhibition of human CYP2D6 using dextromethorphan as substrate at 10 uM; type: ADME; details: probe dextromethorphan
CYP2C9 = CYP2C9 (Homo sapiens, UniProt P11712); experiment: Inhibition of human CYP2C9 using diclofenac as substrate at 10 uM; type: ADME; details: probe diclofenac
CYP2C19 = CYP2C19 (Homo sapiens, UniProt P33261); experiment: Inhibition of human CYP2C19 using omeprazole as substrate at 10 uM; type: ADME; details: probe omeprazole
CYP2B6 = target: T5, CYP2B6 (Homo sapiens, UniProt P20813); experiment: Inhibition of human CYP2B6 using bupropion as substrate at 10 uM; type: ADME; details: probe bupropion
T5 sequence (P20813 whole entry): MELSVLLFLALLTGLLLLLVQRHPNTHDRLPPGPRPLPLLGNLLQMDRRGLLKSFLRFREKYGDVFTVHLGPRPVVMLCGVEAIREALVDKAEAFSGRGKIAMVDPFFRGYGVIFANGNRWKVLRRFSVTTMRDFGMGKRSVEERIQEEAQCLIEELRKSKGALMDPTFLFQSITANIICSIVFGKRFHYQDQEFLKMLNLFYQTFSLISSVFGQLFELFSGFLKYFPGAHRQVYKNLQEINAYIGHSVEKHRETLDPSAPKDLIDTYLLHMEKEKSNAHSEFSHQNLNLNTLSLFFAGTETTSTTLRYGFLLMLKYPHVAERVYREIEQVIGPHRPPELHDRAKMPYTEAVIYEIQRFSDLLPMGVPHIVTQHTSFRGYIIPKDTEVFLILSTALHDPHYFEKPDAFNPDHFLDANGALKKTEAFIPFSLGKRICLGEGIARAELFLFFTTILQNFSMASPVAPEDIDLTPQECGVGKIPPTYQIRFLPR

[7] = target: Voltage-gated inwardly rectifying potassium channel KCNH2 (Homo sapiens, UniProt Q12809); experiment: Inhibition of human ERG channel expressed in CHO cells by patch clamp method; type: cell-based; details: human, cho
hERG (KCNH2) [8] = target: T6, hERG (KCNH2) (Homo sapiens, UniProt Q12809); experiment: (§3) Inhibition of human ERG channel expressed in CHO cells at […] by patch clamp method; type: cell-based; details: CHO cells expressing human ERG channel
hERG (KCNH2) [9] = target: T6, hERG (KCNH2); experiment: as §3; type: cell-based; details: CHO cells expressing human ERG channel; remark: listed apart in the source
hERG (KCNH2) [10] = target: T6, hERG (KCNH2); experiment: Inhibition of human ERG channel expressed in CHO cells at 3.3 uM by patch clamp method; type: cell-based; details: CHO cells expressing human ERG channel
Procedure, shortened: (§4)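 hERG current recorded in CHO cells by automated patch clamp; percent inhibition at 0.37, 1.1, 3.3, 10 and 30 µM.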

hERG (KCNH2) [11] = target: T6, hERG (KCNH2); experiment: Inhibition of human ERG channel expressed in CHO cells at 10 uM by patch clamp method; type: cell-based; details: CHO cells expressing human ERG channel; procedure, shortened: as §4
hERG (KCNH2) [12] = target: T6, hERG (KCNH2); experiment: Inhibition of human ERG channel expressed in CHO cells at 30 uM by patch clamp method; type: cell-based; details: CHO cells expressing human ERG channel; procedure, shortened: as §4
[13] = target: Alpha-2A adrenergic receptor (Homo sapiens, UniProt P08913); experiment: Binding affinity to adrenergic alpha-2A receptor (unknown origin)
Mus musculus = experiment: Antipsychotic activity in C57BL/6J mouse assessed as reduction of amphetamine-induced locomotor activity at 10 to 20 mg/kg, ip administered 15 mins prior to amphetamine challenge measured for 105 mins by open field test relative to vehicle-treated control; type: functional, organism-based
CYP3A4 = CYP3A4 (Homo sapiens, UniProt P08684); experiment: Inhibition of human CYP3A4 using midazolam as substrate at 10 uM; type: ADME; details: probe midazolam
Procedure, shortened: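 Human liver microsomes with test compound at 10 µM; percent inhibition determined using bupropion (2B6), dextromethorphan (2D6) or midazolam (3A/3A4) as probe substrates.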

[14] = target: T3, 5-hydroxytryptamine receptor 2B; experiment: Agonist activity at human 5-HT2B receptor expressed in HEK293 cells assessed as calcium flux by FLIPR assay; type: functional, cell-based
[15] = target: T3, 5-hydroxytryptamine receptor 2B; experiment: Agonist activity at human 5-HT2B receptor expressed in HEK293 cells assessed as calcium flux by FLIPR assay relative to 5-HT; type: functional, cell-based; procedure, shortened: as §1
[16] = target: T4, 5-hydroxytryptamine receptor 2A; experiment: Agonist activity at human 5-HT2A receptor expressed in HEK293 cells assessed as calcium flux at 10 uM by FLIPR assay; type: functional, cell-based; procedure, shortened: as §2
Homo sapiens [17] = species: Homo sapiens; experiment: Selectivity ratio of EC50 for human 5-HT2B receptor to EC50 for human 5HT2C receptor

T4 sequence (P28223 whole entry): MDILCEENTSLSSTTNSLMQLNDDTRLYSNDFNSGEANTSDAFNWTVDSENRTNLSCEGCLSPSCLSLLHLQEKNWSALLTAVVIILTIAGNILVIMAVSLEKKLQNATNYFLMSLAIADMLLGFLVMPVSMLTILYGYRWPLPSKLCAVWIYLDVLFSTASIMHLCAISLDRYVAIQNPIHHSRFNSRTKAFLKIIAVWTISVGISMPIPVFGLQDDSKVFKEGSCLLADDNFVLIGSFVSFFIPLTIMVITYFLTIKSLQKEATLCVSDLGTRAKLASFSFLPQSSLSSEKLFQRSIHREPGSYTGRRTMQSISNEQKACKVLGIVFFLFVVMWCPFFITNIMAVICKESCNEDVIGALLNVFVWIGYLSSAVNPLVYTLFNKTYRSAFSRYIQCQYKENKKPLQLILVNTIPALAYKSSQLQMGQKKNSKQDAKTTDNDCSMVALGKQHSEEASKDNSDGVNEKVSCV
T3 sequence (P41595 whole entry): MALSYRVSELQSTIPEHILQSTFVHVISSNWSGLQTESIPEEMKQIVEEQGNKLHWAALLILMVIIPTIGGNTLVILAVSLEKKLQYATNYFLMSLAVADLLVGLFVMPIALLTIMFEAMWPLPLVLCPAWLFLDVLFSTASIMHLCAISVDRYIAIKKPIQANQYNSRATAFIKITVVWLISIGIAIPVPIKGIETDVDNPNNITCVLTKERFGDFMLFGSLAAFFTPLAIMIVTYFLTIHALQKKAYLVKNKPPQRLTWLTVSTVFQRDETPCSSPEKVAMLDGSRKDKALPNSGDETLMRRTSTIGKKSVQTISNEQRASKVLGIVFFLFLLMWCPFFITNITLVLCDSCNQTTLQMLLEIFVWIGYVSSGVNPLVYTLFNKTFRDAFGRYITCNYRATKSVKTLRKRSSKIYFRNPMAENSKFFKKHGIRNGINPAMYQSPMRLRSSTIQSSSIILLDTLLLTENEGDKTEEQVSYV
T6 sequence (Q12809 whole entry): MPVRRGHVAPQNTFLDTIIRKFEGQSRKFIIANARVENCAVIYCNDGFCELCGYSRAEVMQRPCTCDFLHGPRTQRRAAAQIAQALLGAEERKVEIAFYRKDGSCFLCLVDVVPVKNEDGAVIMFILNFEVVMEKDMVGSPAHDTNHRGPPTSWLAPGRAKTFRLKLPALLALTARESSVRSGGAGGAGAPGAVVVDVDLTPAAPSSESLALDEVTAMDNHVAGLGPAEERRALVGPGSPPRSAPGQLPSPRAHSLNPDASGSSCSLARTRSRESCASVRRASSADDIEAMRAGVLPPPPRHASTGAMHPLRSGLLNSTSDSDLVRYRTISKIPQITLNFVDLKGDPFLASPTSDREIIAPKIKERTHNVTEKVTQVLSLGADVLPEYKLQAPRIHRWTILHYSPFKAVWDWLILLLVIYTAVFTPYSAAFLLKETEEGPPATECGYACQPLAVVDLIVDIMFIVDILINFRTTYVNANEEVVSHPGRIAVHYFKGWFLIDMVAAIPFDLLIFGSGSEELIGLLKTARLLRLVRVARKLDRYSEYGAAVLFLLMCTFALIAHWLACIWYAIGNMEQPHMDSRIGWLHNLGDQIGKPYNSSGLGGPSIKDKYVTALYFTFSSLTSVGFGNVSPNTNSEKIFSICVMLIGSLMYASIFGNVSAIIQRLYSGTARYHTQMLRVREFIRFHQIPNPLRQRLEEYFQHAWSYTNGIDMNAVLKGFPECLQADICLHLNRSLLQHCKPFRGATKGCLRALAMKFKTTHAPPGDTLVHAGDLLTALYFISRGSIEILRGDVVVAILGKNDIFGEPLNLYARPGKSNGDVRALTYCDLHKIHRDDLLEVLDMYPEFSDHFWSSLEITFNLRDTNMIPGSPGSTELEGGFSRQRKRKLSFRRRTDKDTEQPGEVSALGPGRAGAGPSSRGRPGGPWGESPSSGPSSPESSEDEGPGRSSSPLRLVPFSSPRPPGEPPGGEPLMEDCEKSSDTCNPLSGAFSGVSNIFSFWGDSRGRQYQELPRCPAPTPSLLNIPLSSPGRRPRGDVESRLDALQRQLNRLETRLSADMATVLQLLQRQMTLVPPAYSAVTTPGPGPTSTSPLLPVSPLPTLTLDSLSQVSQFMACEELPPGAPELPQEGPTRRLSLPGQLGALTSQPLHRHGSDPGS
CYP3A4, sequence (P08684 whole entry): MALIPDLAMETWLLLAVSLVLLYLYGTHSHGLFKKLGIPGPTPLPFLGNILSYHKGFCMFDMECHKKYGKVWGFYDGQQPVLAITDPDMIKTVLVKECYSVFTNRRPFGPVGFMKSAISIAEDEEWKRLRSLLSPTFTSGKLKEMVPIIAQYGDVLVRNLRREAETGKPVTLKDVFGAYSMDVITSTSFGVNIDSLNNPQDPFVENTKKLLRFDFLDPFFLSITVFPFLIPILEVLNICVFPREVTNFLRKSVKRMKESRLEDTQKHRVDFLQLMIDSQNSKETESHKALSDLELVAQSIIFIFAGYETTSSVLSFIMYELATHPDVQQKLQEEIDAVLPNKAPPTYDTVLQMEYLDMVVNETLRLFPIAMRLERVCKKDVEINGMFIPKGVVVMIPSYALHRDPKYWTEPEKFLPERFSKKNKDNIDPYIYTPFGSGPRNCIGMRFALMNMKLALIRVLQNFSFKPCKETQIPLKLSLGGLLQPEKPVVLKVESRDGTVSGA
Alpha-2A adrenergic receptor, sequence (P08913 whole entry): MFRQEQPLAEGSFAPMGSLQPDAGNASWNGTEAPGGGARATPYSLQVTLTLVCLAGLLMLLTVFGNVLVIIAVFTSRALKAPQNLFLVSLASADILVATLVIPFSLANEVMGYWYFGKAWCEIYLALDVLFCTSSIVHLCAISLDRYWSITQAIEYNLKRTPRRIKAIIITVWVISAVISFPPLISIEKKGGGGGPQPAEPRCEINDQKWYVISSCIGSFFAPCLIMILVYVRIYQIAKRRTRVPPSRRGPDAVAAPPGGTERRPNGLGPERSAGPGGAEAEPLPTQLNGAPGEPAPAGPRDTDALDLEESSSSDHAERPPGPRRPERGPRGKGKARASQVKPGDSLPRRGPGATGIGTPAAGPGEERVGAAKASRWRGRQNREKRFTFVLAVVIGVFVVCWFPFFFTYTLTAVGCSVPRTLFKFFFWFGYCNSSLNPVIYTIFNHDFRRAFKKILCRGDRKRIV
CYP2D6, sequence (P10635 whole entry): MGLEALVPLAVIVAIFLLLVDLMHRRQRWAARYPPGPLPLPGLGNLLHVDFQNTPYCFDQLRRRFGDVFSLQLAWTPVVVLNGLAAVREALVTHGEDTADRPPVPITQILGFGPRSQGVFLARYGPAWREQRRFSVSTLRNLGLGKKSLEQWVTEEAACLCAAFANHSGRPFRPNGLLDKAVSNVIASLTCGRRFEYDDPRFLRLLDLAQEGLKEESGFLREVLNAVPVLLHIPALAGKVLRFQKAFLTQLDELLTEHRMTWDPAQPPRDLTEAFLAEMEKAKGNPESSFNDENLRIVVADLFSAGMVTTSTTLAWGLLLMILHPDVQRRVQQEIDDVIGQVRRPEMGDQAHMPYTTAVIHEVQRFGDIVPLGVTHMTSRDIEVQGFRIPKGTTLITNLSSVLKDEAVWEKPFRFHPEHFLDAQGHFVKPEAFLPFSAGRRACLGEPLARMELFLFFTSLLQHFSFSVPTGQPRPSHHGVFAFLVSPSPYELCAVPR
CYP2C9, sequence (P11712 whole entry): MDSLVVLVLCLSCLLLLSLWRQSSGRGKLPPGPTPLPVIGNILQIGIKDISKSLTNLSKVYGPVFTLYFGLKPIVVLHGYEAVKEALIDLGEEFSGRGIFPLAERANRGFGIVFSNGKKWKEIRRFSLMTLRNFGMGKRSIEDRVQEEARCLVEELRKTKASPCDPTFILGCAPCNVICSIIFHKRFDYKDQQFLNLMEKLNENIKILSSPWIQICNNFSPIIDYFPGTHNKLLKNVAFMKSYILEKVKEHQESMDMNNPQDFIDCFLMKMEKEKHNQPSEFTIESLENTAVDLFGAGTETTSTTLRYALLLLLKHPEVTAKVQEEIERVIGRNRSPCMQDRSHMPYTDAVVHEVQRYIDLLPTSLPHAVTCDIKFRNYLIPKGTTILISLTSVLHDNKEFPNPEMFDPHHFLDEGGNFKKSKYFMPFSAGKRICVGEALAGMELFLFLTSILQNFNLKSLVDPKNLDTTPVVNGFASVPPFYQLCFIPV
CYP2C19, sequence (P33261 whole entry): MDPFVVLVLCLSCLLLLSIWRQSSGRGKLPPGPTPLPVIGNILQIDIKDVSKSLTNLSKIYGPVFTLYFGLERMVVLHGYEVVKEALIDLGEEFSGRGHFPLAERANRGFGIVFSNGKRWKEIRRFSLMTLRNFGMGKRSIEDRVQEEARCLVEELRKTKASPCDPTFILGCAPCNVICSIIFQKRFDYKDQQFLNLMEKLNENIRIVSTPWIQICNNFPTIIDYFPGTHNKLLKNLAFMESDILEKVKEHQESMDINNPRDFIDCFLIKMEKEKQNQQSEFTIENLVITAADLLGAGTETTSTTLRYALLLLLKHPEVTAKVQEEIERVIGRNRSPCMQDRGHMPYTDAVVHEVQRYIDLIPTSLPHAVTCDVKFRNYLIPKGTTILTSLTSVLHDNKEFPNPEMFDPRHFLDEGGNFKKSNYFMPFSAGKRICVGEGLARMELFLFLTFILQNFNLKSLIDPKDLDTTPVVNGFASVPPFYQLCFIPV

`Cl.NC[C@H]1C[C@@H]1c1cc(F)ccc1OCCF` was tested, and the EC50 [1] was 3.4 nM, the Emax [2] was 89% and the Activity [3] was “inactive”. For the same compound, the EC50 [4] was 359 nM, the Emax [5] was 76% and the Ratio EC50 (Homo sapiens [6]) was greater than 100. It also gave an inhibition at 10 µM (CYP2D6) of 24%, an inhibition at 10 µM (CYP2C9) of 16% and an inhibition at 10 µM (CYP2C19) of 26%. For the same compound, the inhibition at 10 µM (CYP2B6) was 6%, the “inhibition (INH)” value [7] was “Dose-dependent effect” and the inhibition at […] (hERG (KCNH2) [8]) was 6%. It also gave an inhibition at […] (hERG (KCNH2) [9]) of 11%, an inhibition at 3.3 µM (hERG (KCNH2) [10]) of 15% and an inhibition at 10 µM (hERG (KCNH2) [11]) of 25%. The inhibition at 30 µM (hERG (KCNH2) [12]) was 35%, the Ki [13] was less than 1000 nM and the Activity (Mus musculus) was “Active”. For the same compound, the inhibition at 10 µM (CYP3A4) was 10%.

Compound `CCCOc1ccc(Cl)cc1[C@H]1C[C@@H]1CN` has an EC50 [1] of 103 nM, an Emax [2] of 72% and an EC50 [14] of 3440 nM. For the same compound, the Emax [15] was 25%, the Activity [16] was “inactive” and the Ratio EC50 (Homo sapiens [17]) was 33.
